Hits are enriched below; roughly 2.3% of the tested compounds scored in any of these assays.
TAAR1 ag – human TAAR1 agonism; CHO RD-HGA16 TAAR1, Fluo-8 calcium fluorescence; vehicle wells 0%, saturating PEA agonist 100%; activation, % at 3 µM; 360,000 compounds, 0.99% hits;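 active = activation above the mean activation of all test compounds in the run plus 3 SD, cut at about 38% in these data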
Target sequence (Q96RJ0 whole entry, looked up): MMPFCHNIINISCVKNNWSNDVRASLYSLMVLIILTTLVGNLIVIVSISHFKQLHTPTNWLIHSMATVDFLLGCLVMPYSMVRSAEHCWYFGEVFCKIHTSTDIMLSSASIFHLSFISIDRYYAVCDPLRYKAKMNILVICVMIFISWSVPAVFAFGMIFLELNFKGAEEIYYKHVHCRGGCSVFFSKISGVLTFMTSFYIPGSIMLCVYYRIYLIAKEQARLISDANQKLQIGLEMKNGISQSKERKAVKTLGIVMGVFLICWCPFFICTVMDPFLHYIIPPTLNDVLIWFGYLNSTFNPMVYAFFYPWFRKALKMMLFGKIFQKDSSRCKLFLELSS
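Benchmarks: low control DMSO, high control PEA (EC100); System: CHO RD-HGA16 cells carrying human TAAR1 plus Gα16; Detection: Fluo-8 fluorescence, 5 s baseline then 140 s kinetic read; Schedule: 17-24 h plating, Fluo-8 75 min 37 °C, 30 min RT; Read-out basis: % activation from peak over basal fluorescence ratio, DMSO-to-PEA scaled.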
OXTR agonist – human OXTR agonism | 320,000 compounds, 0.32% hits | P30559 | activation, % at 3 µM | CHO-OTR cells, Fluo-8 calcium fluorescence; normalized: DMSO 0%, oxytocin 100%;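 active = activation above the mean of all tested compounds plus 3 SD, cutoff set per screening run, cut at about 20% in these data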;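 also: peak over basal fluorescence ratio from a 100 s FLIPR kinetic read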
TAAR1 antag – human TAAR1 antagonism; CHO RD-HGA16 TAAR1, Fluo-8 calcium fluorescence, antagonist; inhibition, % at 3 µM; 360,000 compounds, 1.5% hits; AID 624466;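 active = inhibition above a per-plate cutoff, the mean inhibition of test compounds on that plate plus 3 SD, cut at about 49% in these data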;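 also: 0% = DMSO plus EC80 beta-PEA response and 100% = DMSO alone without agonist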
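Material: CHO RD-HGA16 cells bearing hTAAR1; compound dosing: one-point dosing, 3 µM nominal final; schedule: dye loading 75 min at 37 °C, then 30 min room temperature; measured by: calcium fluorescence with Fluo-8; control set: vehicle and agonist controls; replication: n of 1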
V1aR counter – V1a receptor agonism, counter-screen for OXTR agonists | activation, % at 3 µM | CHO-V1R cells, Fluo-8 calcium fluorescence, agonist mode; 0% DMSO, 100% 3 nM vasopressin | P37288 | 320,000 compounds, 0.25% hits;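 active = activation above the mean activation of all tested compounds plus 3 SD, per screening run, cut at about 20% in these data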;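 also: signal is peak over basal fluorescence ratio across a 100 second FLIPR read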
OXTR potentiate – potentiates the human oxytocin receptor response; P30559; CHO-OTR cells, Fluo-8 calcium fluorescence, potentiator mode; 0% = oxytocin EC15, 100% = EC100; activation, % at 3 µM; 320,000 compounds, 0.061% hits; AID 2445;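 active = activation above that plate's cutoff, the mean activation of tested compounds plus 3 SD, cut at about 6.6% in these data, passing the limit was not always enough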;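 also: 100% uses oxytocin at 75 nM as the full agonist control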
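Assay system: CHO cell line stably expressing human OTR. Reagent: EC15 oxytocin agonist. Dosing: single dose, 3.0 µM nominal final compound concentration. Timing: compound 6 min at room temperature before oxytocin, 100 s read. Signal: kinetic Fluo-8 calcium fluorescence. Controls: oxytocin EC15 low and EC100 high.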
TAAR1 ag confirm – confirmation of human TAAR1 agonists; activation, % at 3 µM; CHO RD-HGA16 TAAR1, Fluo-8 calcium fluorescence; scaled: DMSO 0%, maximal phenethylamine 100%; shares compounds with TAAR1 ag; AID 651783; 2,400 compounds, 82% hits;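 active = activation above a cutoff set at the run's mean compound activation plus 3 SD, cut at about 39% in these data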
Ga16 ag counter – nonselective agonism, TAAR1 counter-screen. shares compounds with TAAR1 ag. CHO-Ga16 parental, Fluo-8 calcium fluorescence; normalized to maximal ATP response, DMSO zero. activation, % at 3 µM. 2,400 compounds, 50% hits. AID 651787;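 active = activation above the run cutoff, the mean activation over all tested wells plus 3 SD, cut at about 12% in these data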;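 also: 0% = DMSO wells and 100% = maximal ATP response on the peak over basal ratio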
TAAR1 desensitize – human TAAR1 agonist that also desensitizes the receptor | shares compounds with TAAR1 ag | CHO RD-HGA16 hTAAR1, Fluo-8 calcium, beta-PEA response inhibition | inhibition, % at 3 µM | 2,400 compounds, 46% hits;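 active = inhibition above the run cutoff, the mean inhibition of all test compounds plus 3 SD, cut at about 49% in these data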;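 also: beta-PEA stimulus applied at its EC80; loss of beta-PEA calcium signal after compound pretreatment read as receptor desensitization; 0% = DMSO with beta-PEA at EC80 and 100% = DMSO alone without agonist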
Ga16 nonsel ant – nonselective Ga16 antagonism, counter-screen | shares compounds with TAAR1 ag | CHO-Ga16 ATP-induced calcium, Fluo-8 fluorescence | inhibition, % at 3 µM | 2,400 compounds, 39% hits | AID 651952;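 active = inhibition above the plate's mean compound inhibition plus 3 SD, computed per plate, cut at about 22% in these data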;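 also: 0% = EC80 ATP with DMSO and 100% = DMSO wells without ATP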
The depositor's hits bear a star; nt = not tested or not shown.

SMILES | TAAR1 ag | OXTR agonist | TAAR1 antag | V1aR counter | OXTR potentiate | TAAR1 ag confirm | Ga16 ag counter | TAAR1 desensitize | Ga16 nonsel ant
O=C(CSc1nccc(=O)[nH]1)N1CCc2ccccc2C1 | nt | 1 | nt | 3 | 0 | nt | 1 | nt | 6
O=C(C[C@H]1C(=O)N(CCc2ccccc2)C[C@@H]1c1ccccc1)Nc1ccccc1 | 73* | nt | 48 | nt | nt | 77* | 0 | 48 | 14
COC(=O)c1cc2c(c3c4cc(C#N)ccc4n(S(=O)(=O)c4ccc(C)cc4)c13)C(=O)N(C)C2 | -2 | nt | -15 | nt | nt | nt | nt | nt | nt
c1ccc(-c2cn3c(n2)-c2ccccc2C3)cc1 | -2 | 0 | -2 | 3 | -6 | nt | nt | nt | nt
O=C(N/N=C/c1cc([N+](=O)[O-])cc(Br)c1O)C12CC3CCC(CC(C3)C1)C2 | 50* | 2 | 10 | 1 | -7 | 66* | 54* | 23 | 14
COC(=O)c1ccccc1-c1cn(C)c2ccccc2c1=O | 4 | -1 | -11 | 0 | -1 | nt | nt | nt | nt
CC(C(=O)Nc1ccc2c(c1)OCCO2)c1ccc([N+](=O)[O-])cc1 (stereo unspecified) | 128* | 44* | 76* | 43* | -21 | 123* | 85* | 78* | 40*
CC1=CC(C)(C)N(C(=O)c2ccc(F)cc2)c2cc3c(cc21)OCO3 | 59* | 13 | 37 | 9 | -9 | 62* | 41* | 46 | 34*
CN1CCN(C2=Cc3cc(Cl)ccc3Sc3cc(F)ccc32)CC1 | 67* | 10 | 39 | 8 | -4 | 89* | 46* | 70* | 45*
O=C(NCC(c1ccco1)N1CCc2ccccc2C1)c1ccc(F)cc1 (stereo unspecified) | 46* | -2 | -18 | -1 | -14 | 19 | 1 | 1 | 11
C#CCC1c2ccccc2CCN1CC=C (stereo unspecified) | 2 | nt | -3 | nt | nt | nt | nt | nt | nt
Cc1ccc(S(=O)(=O)n2ccc(OC(=O)c3cccs3)n2)cc1 | 99* | 0 | 19 | 3 | -4 | 81* | 45* | 26 | 21
COc1ccc2c(COC(=O)CNS(=O)(=O)c3ccccc3)cc(=O)oc2c1 | 2 | 2 | -22 | 0 | -3 | nt | nt | nt | nt
CCOC(=O)C1=C(O)c2ccccc2C(=O)/C1=C\c1ccc(CC)cc1 | nt | 3 | nt | 1 | 3 | nt | nt | nt | nt
Cc1cccc(-c2cc3nc(C)cc(N4CC(C)CC(C)C4)n3n2)c1 (stereo unspecified) | 70* | -1 | -15 | 1 | -5 | 82* | 7 | 30 | -2
Cc1ccc(SCc2c(C(=O)N/N=C/c3ccccc3)nnn2-c2nonc2N)cc1 | 1 | -1 | 29 | 0 | -14 | nt | nt | nt | nt
O=C(NCCc1ccccc1F)[C@@H]1CSC2c3ccccc3C(=O)N21 (stereo partly specified) | 60* | 0 | 22 | 1 | 2 | 65* | 3 | 38 | 9
O=C(Cn1cnc2c(oc3ccccc32)c1=O)NCCc1ccccc1 | nt | 1 | nt | 1 | -5 | nt | 2 | nt | 1
Cn1c(=O)cc(NCCc2ccccc2)[nH]c1=O | 69* | 0 | 17 | 1 | -2 | 74* | 1 | 45 | 7

Screens (PubChem BioAssay)
